The results in this text go back to ChEMBL document CHEMBL4842318, “A γ-lactam siderophore antibiotic effective against multidrug-resistant Pseudomonas aeruginosa, Klebsiella pneumoniae, and Acinetobacter spp” (Eur J Med Chem, 2021).

For orientation: MIC means the lowest concentration found to suppress growth. For orientation: MIC90 means an inhibitory concentration at the 90% level, which refers to growth in some studies and to a panel of isolates in others.

Data set [1] relates to Pseudomonas aeruginosa. Description: Antibacterial activity against wild type Pseudomonas aeruginosa isolate PR-672 assessed as inhibition of bacterial growth by microdilution method. In kind it is functional. The essentials: (§1)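 Broth microdilution MIC in iron-depleted (Chelex resin-treated) cation-adjusted Mueller-Hinton broth, following the protocol used for siderophore-containing antibiotics. Inoculum was lowered to 6 × 10^4 cfu/mL.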

A short description of data set [2]: Substrate activity at OXA-23 (unknown origin) assessed as Kcat by measuring hydrolysis by spectrophotometry. The class given is ADME.
Data set [3] deals with Acinetobacter baumannii. Description: Antibacterial activity against carbapenem resistant Acinetobacter baumannii isolate PR-384 assessed as inhibition of bacterial growth at 1:1 compound to sulbactam concentration by microdilution method. The class given is functional. The essentials:
(§2)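 Iron-depleted (Chelex-treated) cation-adjusted Mueller-Hinton broth microdilution; inoculum 6 × 10^4 cfu/mL. Test agent and sulbactam mixed 1:1 by mass and serially 2-fold diluted together. MIC in μg/mL.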
In general terms: Dilution methods test growth across graded concentrations, often in twofold steps.

The nature of data set [4]: Substrate activity at IMP-1 (unknown origin) assessed as ratio of Kcat to Km by measuring hydrolysis by spectrophotometry. The class given is ADME. The essentials:
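Substrate hydrolysis (600 μM start) followed at 336 nm (Δε336 = −4362 M−1 cm−1, 0.2 cm cuvette) to completion; velocities over 10 s intervals along progress curve; Km, Vmax from double reciprocal plot, kcat = Vmax/[E].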

Data set [5] concerns Acinetobacter baumannii. In words: Antibacterial activity against carbapenem resistant Acinetobacter baumannii isolate PR-325 assessed as inhibition of bacterial growth at 1:1 compound to sulbactam concentration by microdilution method. In kind it is functional. In a few lines: as §2
For data set [6], the system named is Acinetobacter baumannii. Description: Antibacterial activity against carbapenem susceptible Acinetobacter baumannii isolate PR-478 assessed as bacterial growth inhibition by microdilution method. In kind it is functional. The essentials: as §1
The test system of data set [7] is Acinetobacter baumannii. Description: Antibacterial activity against carbapenem susceptible Acinetobacter baumannii isolate PR-478 assessed as inhibition of bacterial growth in presence of 20 ug/ml sulbactam by microdilution method. The class given is functional. The following applies: dose 20 µg/ml. The essentials:
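MIC by broth microdilution using iron-depleted (Chelex-treated) cation-adjusted Mueller-Hinton broth and 6 × 10^4 cfu/mL inoculum. Compound serially diluted with sulbactam held constant at 20 μg/mL.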

In data set [8] the test system is Pseudomonas aeruginosa. Description: Antibacterial activity against Pseudomonas aeruginosa AR-BANK#0229 infected in sc dosed thigh infection mouse model assessed as reduction in CFU treated four times at 6 hrs interval measured at 26 hrs after infection. The class given is functional, organism-based. In a few lines:
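Neutropenic mice (cyclophosphamide) inoculated intramuscularly with 1.02 × 10^6 CFU/mouse. Drug given SC at 50 and 100 mg/kg q6h at 2, 8, 14 and 20 h post-infection. Thighs harvested at 26 h and weighed. Thigh CFU/g compared with the 2 h baseline (Δ reported) and with vehicle, using one-way ANOVA with Dunnett's test.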

Data set [9] deals with Acinetobacter baumannii. Description: Antibacterial activity against 98 member subset of carbapenem resistant Acinetobacter baumannii assessed as assessed as inhibition of bacterial growth by microdilution method. The class given is functional. In a few lines:
(§3)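 Broth microdilution in Chelex-treated, iron-depleted cation-adjusted Mueller-Hinton broth, following the protocol used for siderophore-containing antibiotics; inoculum lowered to 6 × 10^4 cfu/mL; MIC read as growth inhibition, in μg/mL.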

The subject of data set [10] is Acinetobacter baumannii. In words: Antibacterial activity against carbapenem resistant Acinetobacter baumannii isolate PR-401 assessed as inhibition of bacterial growth in presence of 20 ug/ml sulbactam by microdilution method. In kind it is functional. The following applies: dose 20 µg/ml.
Data set [11] relates to Pseudomonas aeruginosa. In words: Antibacterial activity against Pseudomonas aeruginosa isolate PR-627 leucine at 533 residue assessed as inhibition of bacterial growth by microdilution method. In kind it is functional. In a few lines:
as §3

Data set [12] in a line: Antibacterial activity against carbapenem susceptible Acinetobacter nosocomialis isolate PR-412 assessed as bacterial growth inhibition by microdilution method. The class given is functional. In a few lines:
as §1

Each structure is given as a SMILES string.

With `CC(C)(O/N=C(\C(=O)N[C@H]1CN2CC(C(=O)NCCN3C(=O)c4cc(O)c(O)cc4C3=O)=C(C(=O)O)N2C1=O)c1nc(N)sc1Cl)C(=O)O`, the minimum inhibitory concentration (MIC) in [1] is not above 0.25 µg/mL; in data set [3], 16 µg/mL; in [5] it was more than 16 µg/mL; in data set [6], 16 µg/mL; in data set [7], not above 0.25 µg/mL; in data set [10], not above 0.25 µg/mL. Further, the minimum inhibitory concentration (MIC) in [11] and in [12] was more than 16 µg/mL each time. Besides, in data set [2], the Kcat entry is listed as “Nottraceable”. In addition, in data set [4], the Kcat/Km amounted to 3000 M⁻¹ s⁻¹. In addition, the Activity result in data set [8] was “Dose-Dependent Effect”. The MIC90 in data set [9] was more than 16 µg/mL.
